Screening data deposited in PubChem by several laboratories.
The list is not random: actives were taken first. Their share in the collection is about 1.1%.
FAS TE block – inhibitors of human fatty acid synthase thioesterase domain | P49327 | recombinant FAS-TE, OMFH fluorogenic substrate, fluorescence endpoint | inhibition, % at 15 µM | 0.67% of 360,000 active;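 active = compounds whose normalised, plate-corrected inhibition of enzyme fluorescence in the single-dose primary screen is 50% or more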;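 also: 0% = DMSO with enzyme and 100% = substrate without enzyme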
JMJD2C inh – human JMJD2C demethylase inhibition | 0.069% of 330,000 active | GST-JMJD2C(1-420) H3K9me3 demethylation, DELFIA europium | AID 2099 | inhibition, % at 2.35 µM;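 active = more than half of a compound's replicate wells show inhibition beyond 50%, single wells judged on their own value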;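 also: signal counts dimethyl H3K9 product captured on neutravidin plate; 0% = median of DMSO wells and 100% = 0.3 times that DMSO median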
Arrestin-AP2 inh – inhibitors of human beta-arrestin and AP2 interaction | inhibition, % at 10 µM | AID 504490 | 0.31% of 340,000 active | FITC-arrestin peptide / GST-AP2 beads, flow cytometry; AP2 beta2 appendage carries R879A mutation;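 active = inhibition above a set limit, near 3 SD of compounds lacking own fluorescence, cut at about 54% in these data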;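 also: plate controls were DMSO wells for no effect and 5 µM unlabelled arrestin peptide for full effect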
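Material – GST-tagged AP2 beta2-adaptin appendage (R879A) on 4 µm glutathione beads · Probe or stimulus – fluorescein-tagged arrestin peptide at 50 nM final · Timing – 12 min plus 1 h, RT · Detection – bead flow cytometry, FITC channel · Read-out basis – inhibition as reduced fluorescein signal on beads, percent · Medium – PBS plus Tween 20 (0.05%) and BSA (0.1%)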
SENP1 FRET inh – inhibitors of human SENP1 SUMO protease catalytic domain. recombinant SENP1 catalytic domain, CyPet-SUMO1-YPet FRET cleavage. inhibition, % at 10 µM. 0.21% of 360,000 active. AID 624204;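 active = inhibition at least 30% at 10 µM, raw YFP signal under a set limit, fluorescence ratio 0.5 to 1.5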;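 also: 0% = enzyme with DMSO and 100% = no enzyme wells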
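System: Recombinant human SENP1 catalytic domain, His6-tagged | Incubation: Enzyme reaction for 50 min at room temperature, dark | Medium: Tris pH 8 with BME, BSA, NP40 and catalase | Also added: 25 nM SUMO1 FRET substrate | Compound: 10 µM single point, 0.5% DMSO | Measured by: FRET fluorescence in CFP and YFP emission channels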
FAS-TE inh conf – confirmation of human fatty acid synthase thioesterase inhibitors. AID 624325. shares compounds with FAS TE block. recombinant FAS-TE, OMFH fluorogenic substrate, fluorescence. inhibition, % at 15 µM. 45% of 2,300 active;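 active = compounds inhibiting the enzyme by at least 50% at 15 µM in any one of the replicates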;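 also: 0% = enzyme with DMSO only and 100% = wells lacking enzyme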
* marks the source's active call; other numbers are inactive results.

For Cc1ccccc1NP(=O)(Oc1ccccc1F)Oc1ccccc1F the results were FAS TE block 5, JMJD2C inh 4, Arrestin-AP2 inh 3 and SENP1 FRET inh 5.
COc1ccc(C(c2nnnn2-c2ccc3c(c2)OCCO3)N2CCC3(CC2)C(=O)NCN3c2ccccc2)cc1 (configuration not stated) was read as FAS TE block 63*, SENP1 FRET inh 1 and FAS-TE inh conf -2.
Screening O=C1NCN(c2ccccc2)C12CCN(C(c1ccnc3ccccc13)c1nnnn1-c1ccc3c(c1)OCCO3)CC2 (configuration not stated) returned FAS TE block 14 and SENP1 FRET inh 3.
Screening CN1C(=O)C(=Cc2sc(=O)n(-c3ccccc3)c2N(C)C)C(=O)N(C)C1=O returned FAS TE block -7, JMJD2C inh 23, Arrestin-AP2 inh 5 and SENP1 FRET inh -37.
For O=[N+]([O-])c1ccccc1CN1CC=C(c2ccc(F)cc2)CC1 the results were FAS TE block 26, JMJD2C inh 3, Arrestin-AP2 inh -12 and SENP1 FRET inh -3.
Screening Oc1ccc(O)c2c1C1(Cl)C(Cl)=C(Cl)C2(Cl)C1(Cl)Cl returned FAS TE block 51*, Arrestin-AP2 inh 8, SENP1 FRET inh 0 and FAS-TE inh conf 50*.
COc1ccc(C(=O)OC2CC3CCC(C2)[N+]3(C)[O-])cc1OC (configuration not stated) was read as FAS TE block 0, JMJD2C inh 5, Arrestin-AP2 inh 3 and SENP1 FRET inh 2.
For COc1ccc(C(=O)C2CCCN(CCc3ccccc3)C2)cc1OC (configuration not stated) the results were FAS TE block -3 and SENP1 FRET inh -2.
Screening O=c1[nH]c2ccccc2n1C1CCN(C(CCc2ccccc2)c2nnnn2C2CCCCC2)CC1 (configuration not stated) returned FAS TE block 55*, SENP1 FRET inh 3 and FAS-TE inh conf 19.
For Nc1ccc(Cl)cc1C(=O)c1ccccc1Cl the results were FAS TE block 7, JMJD2C inh -3, Arrestin-AP2 inh -2 and SENP1 FRET inh -12.
CCC(c1nnnn1-c1ccc2c(c1)OCCO2)N1CCC2(CC1)C(=O)NCN2c1ccccc1 (configuration not stated) was read as FAS TE block 5 and SENP1 FRET inh 1.
Screening COC(=O)C1=C(c2ccc(C(C)=O)cc2)C[C@@H]2CC[C@H]1N2C(=O)N1CCCC1 returned FAS TE block -6, JMJD2C inh 4, Arrestin-AP2 inh -5 and SENP1 FRET inh 2.
For O=c1oc2ccccc2c(O)c1C(c1ccc([N+](=O)[O-])cc1)c1c(O)c2ccccc2oc1=O the results were FAS TE block 76*, JMJD2C inh 63, Arrestin-AP2 inh -3, SENP1 FRET inh 0 and FAS-TE inh conf 82*.
For COc1ccc(-c2nn(CCC#N)cc2C(=O)Nc2ccc(C(C)=O)cc2)cc1[N+](=O)[O-] the results were FAS TE block 85*, JMJD2C inh 1, Arrestin-AP2 inh -5, SENP1 FRET inh -2 and FAS-TE inh conf 91*.
Screening O=C1NC(=O)C2(CCCc3ccc(N(CCCl)CCCl)cc32)N1 (configuration not stated) returned FAS TE block 1, Arrestin-AP2 inh 17 and SENP1 FRET inh 0.
O=c1[nH]c2ccccc2n1C1CCN(C(c2cccc3ccccc23)c2nnnn2-c2ccc3c(c2)OCCO3)CC1 (configuration not stated) was read as FAS TE block 72*, SENP1 FRET inh 1 and FAS-TE inh conf 14.
Screening N#Cc1ccc2nc(-c3ccc(CN4CCC(n5c(=O)[nH]c6ccccc65)CC4)cc3)c(-c3ccccc3)nc2c1 returned FAS TE block 93*, SENP1 FRET inh 5 and FAS-TE inh conf 7.
`Cc1cccc(C)c1-n1nnnc1C(c1cccc2ccccc12)N1CCC(n2c(=O)[nH]c3ccccc32)CC1` (configuration not stated) gave FAS TE block 86*, SENP1 FRET inh 3 and FAS-TE inh conf 17.
Screening COC(=O)C1=C(c2ccc(-c3ccccc3)c(F)c2)C[C@@H]2CC[C@H]1N2C(=O)NC1Cc2ccccc2C1 returned FAS TE block 53*, JMJD2C inh 2, Arrestin-AP2 inh 29, SENP1 FRET inh 2 and FAS-TE inh conf 33.
`O=C1NCN(c2ccccc2)C12CCN(C(c1cccc3ccccc13)c1nnnn1C1CCCC1)CC2` (configuration not stated) gave FAS TE block 77*, SENP1 FRET inh -1 and FAS-TE inh conf 19.
`O=c1[nH]c2ccccc2n1C1CCN(C(c2cc3ccccc3o2)c2nnnn2-c2ccc3c(c2)OCCO3)CC1` (configuration not stated) gave FAS TE block 66*, SENP1 FRET inh -3 and FAS-TE inh conf 13.
`C/C(=N\N1CCCCC1c1cccnc1)c1c(O)n(C2CCCCC2)c(=S)[nH]c1=O` (configuration not stated) gave FAS TE block 70*, JMJD2C inh -4, Arrestin-AP2 inh -12, SENP1 FRET inh -15 and FAS-TE inh conf 10.
Oc1c(Br)c(Br)c(Br)c(Br)c1Br was read as FAS TE block 60*, JMJD2C inh 6, Arrestin-AP2 inh 17, SENP1 FRET inh -1 and FAS-TE inh conf 72*.
For O=[N+]([O-])c1cccc(CN2CC=C(c3ccc(F)cc3)CC2)c1 the results were FAS TE block 57*, JMJD2C inh 1, Arrestin-AP2 inh -6, SENP1 FRET inh 2 and FAS-TE inh conf 53*.
`COC(=O)C1=C(c2cccc(OCc3ccccc3)c2)C[C@@H]2CC[C@H]1N2C(=O)NCc1ccc(Cl)cc1` gave FAS TE block 16, JMJD2C inh -1, Arrestin-AP2 inh 5 and SENP1 FRET inh -1.
O=C1NCN(c2ccccc2)C12CCN(C(CCc1ccccc1)c1nnnn1-c1ccc3c(c1)OCCO3)CC2 (configuration not stated) was read as FAS TE block 65*, SENP1 FRET inh 1 and FAS-TE inh conf 22.
`COc1ccc(-n2nnnc2C(c2cc3ccccc3o2)N2CCC(n3c(=O)[nH]c4ccccc43)CC2)cc1` (configuration not stated) gave FAS TE block 40 and SENP1 FRET inh 0.
`COc1ccc(NC(=O)c2cn(CCC#N)nc2-c2ccc(OC)c(OC)c2)cc1` gave FAS TE block -2, JMJD2C inh 3, Arrestin-AP2 inh -9 and SENP1 FRET inh -1.
Screening COc1ccc(C(c2nnnn2-c2ccc(OC)cc2)N2CCC(n3c(=O)[nH]c4ccccc43)CC2)cc1 (configuration not stated) returned FAS TE block 25 and SENP1 FRET inh 2.
